Columns and labels:
[1] = folding enthalpy; higher = less favourable; fluorescence melt of hairpins on a sequencing array, two-state fit; settings: sodium 0.088 M
Procedure, shortened: (§1)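 Melting temperature and folding enthalpy were obtained by bootstrapped two-state fitting. Fits used Cy3 fluorescence of library hairpins with annealed Cy3 and quencher oligos on a sequenced MiSeq flow cell, imaged in 50 mM Na-HEPES pH 8.0, 25 mM NaCl in 2.5 °C steps up to 60 °C and normalised to pre-quench Cy3 and control constructs. Four replicates were combined by inverse-variance weighting, and fitted temperatures were raised by 9.35 °C to match UV melts.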

[2] = melting temperature; fluorescence melt of hairpins on a sequencing array, two-state fit, raised by 9.35 °C to match UV melts; settings: sodium 0.088 M
Procedure, shortened: as §1

| Sequence | folding enthalpy [1] [kcal/mol] | Tm [2] [°C] |
| --- | --- | --- |
| GATTCCGAAAGGAGGATC ((((((....)))..))) | -11.2 | 30.4 |
| GATTCCGAAAGGATGATC ((((((....)))..))) | -21.8 | 31.8 |
| GATTCGGGAAACCGAATC (((((((....))))))) | -47.5 | 60.4 |
| GATTCGGGAAACCGGATC (((.(((....))).))) | -39.6 | 49.3 |
| GATTCGGGAAACTGAATC (((((.(....).))))) | -40.8 | 45 |
| GATTGACGAAAGTCTATC (((.(((....))).))) | -26.2 | 46.1 |
| GATTGAGGAAACTCAGTC ((.((((....)))).)) | -26.8 | 36.6 |
| GATTGCGAAAGCAATATC ((((((....)))..))) | -13.1 | 50.1 |
| GATTGCGAAAGCACATC ((((((....))).))) | -19.3 | 40.1 |
| GATTGCGAAAGCAGAATC ((((((....)))..))) | -13.8 | 35.4 |
| GATTGCGGAAACGCAACC (.(((((....))))).) | -12.2 | 45.5 |
| GATTGGCGAAAGCCATC (((.(((....)))))) | -9.48 | 41.3 |
| GATTGGGGAAACCCAACC (.(((((....))))).) | -14.5 | 36.7 |
| GATTGGGGAAACCCAATC (((((((....))))))) | -41 | 61 |
| GATTGTGGAAACATAATC ((((.((....)).)))) | -27.3 | 36.1 |
| GATTGTGGAAACATGATC (((..((....))..))) | -18 | 31.2 |
| GATTTAGCGAAAGCTATC (((..(((....)))))) | -10.5 | 29.1 |
| GATTTAGGAAACTGAATC ((((.((....)).)))) | -26.4 | 33.1 |
| GATTTCGGAAACGGAATC ((((.((....)).)))) | -38.9 | 45 |
| GATTTTACGAAAGTAATC (((..(((....)))))) | -13.6 | 26.3 |
| GCAAAACGAAAGTTATGC (((.(((....))).))) | -28.9 | 45.8 |
| GCAAAACGAAAGTTGTGC (((.(((....))).))) | -34.2 | 49.1 |
| GCAAACCCGAAAGGGTGC (((..(((....)))))) | -17.5 | 51.7 |

| Sequence | folding enthalpy [1] [kcal/mol] | Tm [2] [°C] |
| --- | --- | --- |
| GCAAACCGAAAGGTGTGC (((.(((....))).))) | -37.6 | 57.3 |
| GCAAACGAAAGTTCATGC ((((((....)))..))) | -11.2 | 26 |
| GCAAACGAAAGTTCTGC ((((((....))).))) | -20.5 | 37.2 |
| GCAAACGAAAGTTGCTGC ((((((....)))..))) | -22.2 | 54.1 |
| GCAAACGAAAGTTGGTGC ((((((....)))..))) | -22.5 | 36.7 |
| GCAAACGAAAGTTGTTGC ((((((....)))..))) | -22.5 | 32.9 |
| GCAAACGAAAGTTTCTGC ((((((....)))..))) | -14.9 | 33.8 |
| GCAAACGAAAGTTTGTGC ((((((....)))..))) | -25.2 | 52.8 |
| GCAAACGAAAGTTTTTGC ((((((....)))..))) | -16.1 | 35.2 |
| GCAAACGGAAACATTTGC (((((.(....).))))) | -28.2 | 36.7 |
| GCAAACGGAAACGCTTGC ((((.((....)).)))) | -35.1 | 47.6 |
| GCAAAGCGAAAGCCATGC (((..((....))..))) | -12.3 | 32.2 |
| GCAAAGCGAAAGCCTAGC ((.(.((....)).).)) | -7.83 | 30.2 |
| GCAAAGCGAAAGCCTCGC ((.(.((....)).).)) | -7.59 | 27.9 |
| GCAAAGCGAAAGCGCTGC (((..((....))..))) | -16.9 | 57.4 |
| GCAAAGCGAAAGCTACGC ((..(((....)))..)) | -11 | 40.8 |
| GCAAAGCGAAAGCTAGGC ((..(((....)))..)) | -15.1 | 48.3 |
| GCAAAGCGAAAGCTTCGC ((.((((....)))).)) | -23.8 | 55.8 |
| GCAAAGCGAAAGCTTGC (((.(((....)))))) | -23.8 | 64.5 |
| GCAAAGTCGAAAGACTGC (((..(((....)))))) | -19.5 | 47.8 |
| GCAAATGGAAACATTTAC (.(((((....))))).) | -13.5 | 28.1 |
| GCAACAGGAAACTATTGC ((((.((....)).)))) | -19.2 | 31.8 |
| GCAACAGGAAACTGTCGC ((.((((....)))).)) | -32.1 | 44.2 |

— the array DNA melting data of Ke et al. (doi:10.1101/2024.01.08.574731)
